# Assay outcomes as filed in PubChem BioAssay.
# STAT1 act: STAT1 signaling activation. activation (% of control), % at 5.5 µM. NIH 3T3 STAT1-luciferase reporter, IFN-gamma, luminescence; 100% = IFN-gamma alone, no compound. 200,000 tested, 2.6% active. AID 932;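 active = activation above the screen-wide mean activation plus 3 SD, cut at about 130% in these data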;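 also: raw ratio to IFN-gamma control signal so 100% means no change and 0% no light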
# FLuc act counter: firefly luciferase counter-screen for stimulation assays | ATPlite luciferase biochemical, luminescence, 10 min; 0 = ATP-free wells, 1 = DMSO control | activation factor at 10 µM | 200,000 tested, under 10 active | AID 1027;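 active = luciferase activation factor, scaled between plate controls, of at least 2 with compound at 10 µM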
# Target sequence (P08659 whole entry, looked up): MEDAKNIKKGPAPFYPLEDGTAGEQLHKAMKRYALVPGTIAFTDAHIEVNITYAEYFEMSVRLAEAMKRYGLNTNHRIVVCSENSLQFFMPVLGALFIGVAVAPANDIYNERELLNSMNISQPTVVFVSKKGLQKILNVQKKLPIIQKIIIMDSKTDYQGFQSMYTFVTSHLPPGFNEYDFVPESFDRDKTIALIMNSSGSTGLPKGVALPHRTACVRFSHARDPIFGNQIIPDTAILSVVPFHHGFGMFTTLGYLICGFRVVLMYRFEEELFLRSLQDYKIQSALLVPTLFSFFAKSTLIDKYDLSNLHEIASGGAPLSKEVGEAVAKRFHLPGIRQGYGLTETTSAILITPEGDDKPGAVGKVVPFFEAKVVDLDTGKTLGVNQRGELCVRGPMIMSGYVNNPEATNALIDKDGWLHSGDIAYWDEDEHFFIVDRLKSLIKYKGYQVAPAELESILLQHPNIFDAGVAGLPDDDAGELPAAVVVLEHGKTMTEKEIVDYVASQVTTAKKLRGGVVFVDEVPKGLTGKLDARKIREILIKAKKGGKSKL
#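 Material: luciferase plus luciferin reagent, cell-free. Medium: PBS buffer for ATP. Also added: ATP substrate, dispensed from a 10.24 µM working solution in PBS. Doses: test compounds dosed from 2 mM stocks in 100% DMSO. Incubation: 10 min post-reagent at room temperature. Technique: light output (luminescence). Read-out basis: luminescence gain marking luciferase activators.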
# APP 5'UTR act: activates APP 5'UTR luciferase reporter; activation, % at 2 µM; AID 1276; SH-SY5Y APP 5'UTR luciferase reporter, luminescence; zero percent = DMSO vehicle wells; 190,000 tested, 1% active;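 active = activation above a set limit, based on mean plus 3 SD of controls, cut at about 140% in these data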
# FLuc inhib CS: Photinus pyralis luciferase inhibition counter-screen | ATPLite firefly luciferase biochemical luminescence, 10 min | inhibition, % at 10 µM | P08659 | 200,000 tested, 1.5% active;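 active = inhibition above about 50% when tested at 10 µM, limit read from the data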
# NF-kB expr up: raises NF-kB expression in human neuronal cells | NF-kB reporter expression; active compounds read high | fold change at 12.5 µM | 190,000 tested, 1.6% active | AID 1239; in the data active = fold change above about 3.3
# Active calls of the source: *; / = no result given. Rows were chosen to be rich in hits. Some 4.1% of all compounds tested hit in one or more screens of this group.
SMILES,STAT1 act,FLuc act counter,APP 5'UTR act,FLuc inhib CS,NF-kB expr up
Cc1ccn2cc(CSc3ccccc3)nc2c1,130.8*,0.6,171.9*,42.0,6.3*
O=C(Nc1ccc(Cl)cc1)N1CCC(c2ccccc2)C1 (stereo unspecified),146.4*,0.4,168.8*,63.6*,6.2*
O=C(CSc1nc(-c2cccs2)cc(C(F)(F)F)n1)NCc1ccccc1,93.4,1,/,-0.5,0.78
Cc1ccc(CSc2nc3ncccc3[nH]2)cc1,107.1,0.2,134.8,82.9*,3.17
O=C(Nc1ccccc1O)c1ccc(Cl)cc1,92.1,0.8,43.0,20.4,5.65*
COc1cc(/C=C/c2nnc3c4ccccc4ncn23)cc(OC)c1OC,88.7,1,2.3,-0.4,0.33
COC(=O)COc1ccc(C(=O)OC)cc1,102.7,1.1,4.1,-5.3,1.12
CCOC(=O)C1(CCOc2ccccc2)CCN(Cc2ccc(-n3cccn3)cc2)CC1,92.0,1.1,25.1,-5.1,3.89*
O=C(CN1C(=O)c2cccc3cccc1c23)N1CCc2ccccc2C1,100.0,1,32.7,-0.4,0.94
O=C(CNc1ccc(Br)cc1)c1ccccc1,103.7,1,44.1,3.4,1.5
Cc1ccc(/C=c2\sc3n(c2=O)CN(c2ccc(Br)cc2)CN=3)o1,102.6,1,-8.1,-0.2,1.13
Cc1ccc(C2CCN(C(=O)Nc3ccccc3)C2)cc1 (stereo unspecified),125.4,0.7,66.5,33.6,2.47
CCOC(=O)/C(=C\c1ccccc1)C(=O)c1cc(C(C)=O)c(Nc2ccccc2)s1,78.6,1.1,-11.3,-5.6,9.74*
CCN(Cc1ccccc1)C(=O)C1CCN(Cc2sccc2C)CC1,102.1,1.1,11.5,-8.0,1.41
COC(=O)C1CCN(C(c2cc(OC)c(OC)c(OC)c2)c2sc3nc(C)nn3c2O)CC1 (stereo unspecified),101.4,1.1,-17.6,-7.5,1.22
O=C1c2ccccc2CN1CCSC(=S)N1CCOCC1,130.5*,0.9,42.0,14.4,2.65
COc1ccc(C(=O)N2CCN(S(=O)(=O)c3ccc(F)cc3)CC2)cc1OC,89.0,1.1,-0.8,-7.4,0.95
O=c1c2c(nc3c(-c4cccc(Br)c4)c[nH]n13)CCCC2,101.1,1.1,13.0,-8.4,0.98
CS(=O)(=O)N1CCN(c2ccccc2NC(=O)c2ccc(-c3ccc(Br)cc3)o2)CC1,98.8,1,-4.6,-2.1,0.64
CCCCN(CC)CCNC(=O)CN(C)S(=O)(=O)c1ccc2c(c1)c(=O)n(C)c(=O)n2C,103.8,1,18.6,-2.3,1.14
O=S(=O)(c1ccccc1)N1CCN=C1SCc1ccc(Cl)cc1,98.1,1,25.8,2.6,1.21
COc1ccc2[nH]c(=O)c(CNc3ccccc3)cc2c1,129.1*,1,42.9,2.1,1.25
O=C1c2ccccc2C(=O)C1c1ccc2ccccc2n1,125.3,0.1,128.7,90.7*,1.2
COc1ccc(-c2cn3nc4c(nc3n2)CCCC4)cc1,124.3,0.3,58.5,68.1*,2.93
Cc1ccc(-c2cnc3c(Cl)c(C)nn3c2)cc1,89.5,0.4,243.5*,58.1*,6.49*
SMILES,STAT1 act,FLuc act counter,APP 5'UTR act,FLuc inhib CS,NF-kB expr up
Nc1ncn(CC(=O)c2ccccc2)n1,97.8,1.1,28.5,-7.2,6.23*
COCCCN=C1NN=C(c2cc(C)n(Cc3ccco3)c2C)CS1,123.2,0.3,-94.3,70.2*,1.83
O=C(O)CSc1nc2ccccc2o1,103.6,1.1,-10.3,-5.2,1.15
CC1(C)Cc2c(sc(NC(=O)c3ccco3)c2C#N)CO1,125.9,0.2,77.7,75.4*,2.81
Cc1ccccc1Nc1nc(-c2sc(NC(=O)c3ccc([N+](=O)[O-])cc3)nc2C)cs1,105.7,0.9,20.3,5.7,1.62
O=C(N/N=C/c1cccs1)c1ccccn1,120.9,0.5,123.4,51.1*,2.39
CC1CN(C(=S)SCCN2Cc3ccccc3C2=O)CC(C)O1 (stereo unspecified),94.3,1,4.4,-4.7,1.13
Cc1c(C(=O)O)cccc1-c1ccc(/C=C2/NC(=O)N(c3ccccc3)C2=O)o1,131.4*,1,42.3,0.3,1.56
O=C(Nc1cccnc1)c1cc(-c2ccccc2)on1,106.4,0.3,17.3,65.4*,1.17
O=C1CC(c2ccccc2)CC(O)=C1C=NCc1ccccc1 (stereo unspecified),100.9,1.1,2.1,-7.2,1.08
C#CCOCCOCCOCCNc1nc(N2CCN(C(=O)C(Cc3ccc(O)cc3)n3cc(C(N)C(C)CC)nn3)CC2)nc(N2CCN(C(=O)C(Cc3ccc(O)cc3)n3cc(C(N)C(C)CC)nn3)CC2)n1 (stereo unspecified),110.5,1.1,1.7,-5.1,1.06
CCN(CC)C(=O)Oc1ccc2c(=O)c(-c3ccc(OC)cc3)c(C)oc2c1,106.7,1.1,5.3,-7.0,0.9
COc1ccc2nc3sc(C(=O)N4CCN(C)CC4)cc3cc2c1,108.6,1,17.7,3.2,1.59
COCCn1c(C)cc(C2=NNC(=NC3CC3)SC2)c1C,10.3,0,-87.7,95.8*,0.17
O=c1cc(-c2ccccc2Cl)oc2ccc([N+](=O)[O-])c(O)c12,92.9,1,-5.7,2.8,1.55
CCn1ccc(C(=O)Nc2cccc(Cl)c2)n1,141.0*,0.8,50.8,22.1,2.26
N#Cc1ccc(NCC(=O)Nc2ccc3c(c2)OCCO3)cc1,120.9,0.9,-1.0,10.2,1.11
CCC(C)(C)n1nnnc1C(c1ccc(C)cc1)N1CCC(C)CC1 (stereo unspecified),96.8,1.1,-14.0,-5.6,1.09
Nc1nn2cc(-c3ccccc3)nc2c2ccccc12,143.4*,0.2,197.7*,84.6*,0.97
CC(=O)c1cccc(NC2c3ccccc3C(=O)N2Cc2ccc3c(c2)OCO3)c1 (stereo unspecified),97.7,1.1,-15.1,-6.8,0.8
CCOC(=O)c1c(C)[nH]c2cc(Br)c(O)cc12,103.0,1,-43.6,1.7,3.38*
c1ccc2c(c1)nnn1c3ccccc3nc21,146.4*,0.6,147.0*,44.3,5.28*
Cc1ccc(C(=O)n2c(=S)nc3ccccn32)cc1,150.5*,0,183.8*,96.4*,2.63
COc1cc(-c2cc(=O)c3ccccc3o2)ccc1O,134.1*,1,23.6,4.0,1.74
CC(C)(C)SCCNS(=O)(=O)c1ccccc1,103.9,1,-20.8,-3.8,1.07
C=CCn1c(C)cc(C(=O)CN2NS(=O)(=O)c3ccccc3C2=O)c1C,142.8*,0.4,-84.6,55.4*,1.21
CCC(=O)N1CCc2cc(S(=O)(=O)N3CCc4ccccc43)ccc21,97.0,1,7.3,-1.7,0.86
CCc1nnc2c3cnn(-c4ccccc4)c3ncn12,132.7*,0.7,-0.4,31.8,1.5
CN(c1ccccc1C(=O)Nc1ccc2c(c1)OCO2)S(C)(=O)=O,100.9,1,-0.9,-4.9,1.05
